Measurements: ChEMBL document CHEMBL3351277, “Discovery and structure-activity relationship studies of irreversible benzisothiazolinone-based inhibitors against Staphylococcus aureus sortase A transpeptidase” (Bioorg Med Chem, 2014)
≈ marks a conversion by molar mass, not a printed value. Calls of active or inactive are those of the source. The calls are words filed in the database; no cut-off is given here.

Assays:
[1] = system: Staphylococcus epidermidis; experiment: Antibacterial activity against Staphylococcus epidermidis ATCC 12228 after 24 hrs by broth dilution method; assay type: functional; details: ATCC 12228, 24 h
Outline: (§1)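 Broth microdilution, 0.1–500 µg/mL in Mueller Hinton broth for S. aureus and S. epidermidis and Luria Bertani broth for E. coli. Inoculum was log-phase culture at OD600 0.1, incubated 24 h at 37 °C, with growth read as A600. Triplicates, repeated three times.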

[2] = Cytotoxicity against Swiss mouse NIH/3T3 cells after 48 hrs by MTT assay; assay type: cell-based; details: NIH3T3, 48 h
Outline: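 NIH 3T3 fibroblasts were seeded in DMEM with 10% FCS and rested 24 h, then exposed to graded compound concentrations for 48 h. Medium was replaced with phenol-red-free medium plus 1 mM MTT for 3 h, then 1% SDS–HCl was added for 4 h. A570 was read. IC50 was the 50% proliferation inhibition versus untreated control, from nonlinear dose–response regression.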

[3] = system: Staphylococcus aureus; experiment: Antibacterial activity against Staphylococcus aureus ATCC 25904 after 24 hrs by broth dilution method; assay type: functional; details: ATCC 25904, 24 h; outline: as §1
[4] = molecular target: T1, Sortase A (Staphylococcus aureus, UniProt Q9S446); experiment: Inhibition of Staphylococcus aureus sortase A using dabcyl-QALPETGEE-edans as substrate incubated for 1 hr prior to substrate addition measured at 1 min interval for 1 hr by FRET analysis
T1 sequence (Q9S446 whole entry): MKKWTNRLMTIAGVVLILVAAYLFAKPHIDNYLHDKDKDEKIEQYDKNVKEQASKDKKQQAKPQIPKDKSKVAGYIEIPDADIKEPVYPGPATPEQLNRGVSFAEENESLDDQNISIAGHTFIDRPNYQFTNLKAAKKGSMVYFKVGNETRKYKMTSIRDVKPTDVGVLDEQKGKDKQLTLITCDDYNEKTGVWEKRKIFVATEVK
Outline: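 Recombinant S. aureus SrtA catalytic domain (residues 1–59 deleted, C-terminal His6; E. coli BL21(DE3), Ni-NTA then gel filtration), 10 µM, preincubated 1 h at 37 °C with increasing inhibitor concentrations in 50 mM Tris-HCl pH 7.5, 5 mM CaCl2, 150 mM NaCl; then 20 µM substrate added. Fluorescence (ex 350/em 495 nm) read each minute for 1 h; progress curves constructed for IC50.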

[5] = system: Escherichia coli; experiment: Antibacterial activity against Escherichia coli ATCC 25922 after 24 hrs by broth dilution method; assay type: functional; details: ATCC 25922, 24 h; outline: as §1
[6] = molecular target: T2, Sortase A (Staphylococcus aureus) (UniProt Q9S446); experiment: Irreversible binding affinity to Staphylococcus aureus sortase A by 15N-1H HSQC NMR spectroscopy
T2 sequence (whole entry): T1 sequence (Q9S446 whole entry)
Outline: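 2D 15N–1H HSQC used 15N-labelled SrtAΔN59-6His (E. coli BL21(DE3), M9 with 15N-ammonium) at 0.3 mM. Buffer was 20 mM sodium acetate, 50 mM NaCl, 10 mM CaCl2, pH 6.0, 6% D2O. Inhibitor (100 mM stock in DMSO-d6) was added stepwise with a spectrum after each addition. Reversibility was checked by HSQC after dialysis against NMR buffer (100-fold dilution).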

Row | Compound | MIC [1] [µM] | IC50 [2] [µM] | MIC [3] [µM] | IC50 ([4]; read-out: IC50) [µM] | MIC [5] [µM] | IC50 [4] | Activity [6]
1 | O=C(CCn1sc2ccccc2c1=O)NC12CC3CC(CC(C3)C1)C2 | 5.61 (≈ 2 µg/mL) | 5.95 | 22.4 (≈ 8 µg/mL) | 3.81 | > 1400 |  | 
2 | CC12CC3CC(C)(C1)CC(NC(=O)CCn1sc4cccc(F)c4c1=O)(C3)C2 | 2.48 (≈ 0.998 µg/mL) | 9.89 | 39.7 (≈ 16 µg/mL) | 4.07 | > 1240 |  | 
3 | COC(=O)C12CC3CC(CC(N)(C3)C1)C2.Cl | > 2030 | 2290 | > 2030 |  | > 2030 | Not Active | 
4 | O=C(CCn1sc2cccc(F)c2c1=O)NNC(=O)C12CC3CC(CC(C3)C1)C2 | 19.2 (≈ 8 µg/mL) | 1.67 | 38.3 (≈ 16 µg/mL) | 3.39 | > 1200 |  | 
5 | CC12CC3(C)CC(O)(C1)CC(NC(=O)Cn1sc4ccccc4c1=O)(C2)C3 | 20.7 (≈ 8 µg/mL) | 1.33 | 20.7 (≈ 8 µg/mL) | 3.87 | > 1290 |  | 
6 | O=C(Cn1sc2ccccc2c1=O)NNC(=O)C12CC3CC(CC(C3)C1)C2 | 10.4 (≈ 4 µg/mL) | 14.4 | 41.5 (≈ 16 µg/mL) | 3.8 | > 1300 |  | 
7 | Cl.NC12CC3CC(CC(C3)C1)C2 [AMANTADINE HYDROCHLORIDE] | > 2660 | 2290 | > 2660 |  | > 2660 | Not Active | 
8 | CN(C)CCC(=O)c1ccc(Cl)c(Cl)c1 | 56.6 (≈ 13.9 µg/mL) | 9.71 | 113 (≈ 27.9 µg/mL) | 16.9 | > 1770 |  | 
9 | O=C(CN1Cc2ccccc2C1=O)NC12CC3CC(CC(C3)C1)C2 | > 1540 | 263 | > 1540 |  | > 1540 | Not Active | 
10 | O=C(CCn1sc2ccccc2c1=O)NC12CC3CC(CC(O)(C3)C1)C2 | 85.9 (≈ 32 µg/mL) | 7.13 | 43 (≈ 16 µg/mL) | 6.44 | > 1340 |  | 
11 | O=C(CCn1sc2ccccc2c1=O)NNC(=O)C12CC3CC(CC(C3)C1)C2 | 10 (≈ 4 µg/mL) | 12.2 | 20 (≈ 8 µg/mL) | 4.22 | > 1250 |  | 
12 | C=CS(=O)(=O)c1ccccc1 [(ETHENYLSULFONYL)BENZENE] | > 2960 | 7.91 | > 2960 |  | > 2960 |  | 
13 | O=C(CCn1sc2cccc(F)c2c1=O)NC12CC3CC(CC(C3)C1)C2 | 10.7 (≈ 4 µg/mL) | 0.9 | 85.5 (≈ 32 µg/mL) | 4.01 | > 1340 |  | 
14 | CC12CC3(C)CC(O)(C1)CC(NC(=O)CCn1sc4ccccc4c1=O)(C2)C3 | 40 (≈ 16 µg/mL) | 7.52 | 40 (≈ 16 µg/mL) | 7.06 | > 1250 |  | 
15 | CC12CC3CC(C)(C1)CC(NC(=O)Cn1sc4ccccc4c1=O)(C3)C2 | 43.2 (≈ 16 µg/mL) | 4.09 | 86.4 (≈ 32 µg/mL) | 4.99 | > 1350 |  | 
16 | COC(=O)C12CC3CC(CC(NC(=O)CCn4sc5cccc(F)c5c4=O)(C3)C1)C2 | 18.5 (≈ 8 µg/mL) | 8.02 | 37 (≈ 16 µg/mL) | 5.06 | > 1160 |  | 
17 | CC12CC3(C)CC(O)(C1)CC(NC(=O)CCn1sc4cccc(F)c4c1=O)(C2)C3 | 38.2 (≈ 16 µg/mL) | 2.17 | 38.2 (≈ 16 µg/mL) | 3.96 | > 1190 |  | 
18 | O=C(CCn1sc2cccc(F)c2c1=O)NC12CC3CC(CC(O)(C3)C1)C2 | 164 (≈ 64 µg/mL) | 1.34 | 164 (≈ 64 µg/mL) | 6.26 | > 1280 |  | 
19 | O=C(Cn1sc2ccccc2c1=O)NC12CC3CC(CC(C3)C1)C2 | 1.46 (≈ 0.5 µg/mL) | 1.27 | 2.92 (≈ 1 µg/mL) | 6.11 | > 1500 |  | Active
20 | COC(=O)C12CC3CC(CC(NC(=O)CCn4sc5ccccc5c4=O)(C3)C1)C2 | 19.3 (≈ 8 µg/mL) | 12.1 | 38.6 (≈ 16 µg/mL) | 5.08 | > 1210 |  | 
21 | CC12CC3CC(C)(C1)CC(NC(=O)CCn1sc4ccccc4c1=O)(C3)C2 | 20.8 (≈ 8 µg/mL) | 4.23 | 20.8 (≈ 8 µg/mL) | 4.62 | > 1300 |  | 
22 | O=C(O)CCn1sc2ccccc2c1=O | 287 (≈ 64 µg/mL) | 21.8 | 287 (≈ 64 µg/mL) | 12.8 | 71.7 (≈ 16 µg/mL) |  | 
